# From ChEMBL document CHEMBL2331090, “Benzoquinones and terphenyl compounds as phosphodiesterase-4B inhibitors from a fungus of the order Chaetothyriales (MSX 47445)” (J Nat Prod, 2013)
# Calls of active or inactive are those of the source. No cut-off for these calls is given here.
# Legend:
# MCF7 = assay: Cytotoxicity against human MCF7 cells; type: functional, cell-based
# Procedure, shortened: (§1)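 Panel of three human tumour lines: MCF-7 breast carcinoma, NCI-H460 large cell lung carcinoma and SF-268 astrocytoma. The cytotoxicity protocol follows the group's earlier reports.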
# Staphylococcus aureus = assay: Antibacterial activity against Staphylococcus aureus by agar plate diffusion assay; type: functional
# Candida albicans = assay: Antifungal activity against Candida albicans by agar plate diffusion assay; type: functional, organism-based
# NCI-H460 = assay: Cytotoxicity against human H460 cells; type: functional, cell-based; procedure, shortened: as §1
# SF-268 = assay: Cytotoxicity against human SF268 cells; type: functional, cell-based; procedure, shortened: as §1
# [1] = target: 3',5'-cyclic-AMP phosphodiesterase 4B (Homo sapiens, UniProt Q07343); assay: Inhibition of human PDE4B2
# [2] = Inhibition of cGMP-PDE (unknown origin); parameters: species or system Homo sapiens
# [3] = Inhibition of cAMP-PDE (unknown origin); parameters: species or system Homo sapiens
# Chain of 3',5'-cyclic-AMP phosphodiesterase 4B (Q07343 whole entry): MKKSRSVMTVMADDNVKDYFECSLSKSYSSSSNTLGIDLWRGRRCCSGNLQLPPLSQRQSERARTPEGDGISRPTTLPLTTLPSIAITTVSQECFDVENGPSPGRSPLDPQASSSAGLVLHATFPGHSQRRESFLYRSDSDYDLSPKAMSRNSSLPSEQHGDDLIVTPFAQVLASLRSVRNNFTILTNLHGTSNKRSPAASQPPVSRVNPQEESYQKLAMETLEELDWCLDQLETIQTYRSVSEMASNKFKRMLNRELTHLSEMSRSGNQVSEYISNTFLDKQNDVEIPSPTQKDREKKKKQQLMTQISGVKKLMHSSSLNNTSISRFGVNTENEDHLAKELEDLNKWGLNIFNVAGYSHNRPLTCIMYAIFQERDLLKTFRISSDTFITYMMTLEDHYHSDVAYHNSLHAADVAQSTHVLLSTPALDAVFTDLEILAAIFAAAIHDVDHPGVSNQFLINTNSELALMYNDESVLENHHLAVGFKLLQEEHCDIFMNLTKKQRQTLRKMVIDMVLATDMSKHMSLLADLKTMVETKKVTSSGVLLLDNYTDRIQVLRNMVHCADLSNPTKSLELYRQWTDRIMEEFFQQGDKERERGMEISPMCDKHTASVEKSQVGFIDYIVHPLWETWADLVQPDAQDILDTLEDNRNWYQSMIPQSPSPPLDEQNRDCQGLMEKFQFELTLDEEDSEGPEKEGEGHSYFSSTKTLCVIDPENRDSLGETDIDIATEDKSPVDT
MIC (Staphylococcus aureus) [µg/mL],IC50 [1] [µM],IC50 [2] [µM],IC50 [3] [µM],Compound,Activity (MCF7),Activity (Candida albicans),Activity (NCI-H460),Activity (SF-268)
25,31,–,–,COc1c(O)c(-c2ccccc2)cc(O)c1-c1ccccc1,Active,inactive,Active,Active
–,44,–,–,COC1=C(c2ccccc2)C(=O)C(OC)=C(c2ccccc2)C1=O [BETULINAN A],inactive,–,inactive,inactive
25,17,–,–,COC1=C(c2ccccc2)C(=O)C=C(c2ccccc2)C1=O [BETULINAN C],Active,inactive,Active,Active
–,–,0.96,0.82,COc1cc(-c2ccccc2)c(O)c(O)c1-c1ccccc1 [TERFEROL],–,–,–,–
